Calls of active or inactive are those of the source. No cut-off for these calls is given here. Where a SMILES comes first, the peptide text is derived from it. [ ]: non-standard residue; d: D form. Dopa = N[C@@H](Cc1ccc(O)c(O)c1)C(=O)O
Columns and labels:
[1] = Apparent permeability of the compound across apical side to basolateral side in human Caco-2 cells measured upto 180 mins by HPLC analysis; format: ADME, cell-based
[2] = Effective permeability of compound at 500 uM incubated for 18 hrs by […] method; format: ADME; conditions: read-out: Peff
Procedure, shortened: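 PAMPA-BBB: donor contained compound at 500 µM final in PBS pH 7.4 with 20% v/v MeOH. Incubated 18 h. Donor and acceptor concentrations measured by HPLC; effective permeability Pe (cm/s) calculated.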

PC-12 [3] = experiment: Upregulation of Gpx expression in MPP+ induced rat PC-12 cells at 50 nM pretreated with compound for 24 hrs followed by MPP+ stimulation and measured after 6 hrs; format: functional, cell-based; conditions: time 30.0 hrs
PC-12 [4] = experiment: Inhibition of MPP+ induced GSH level in rat PC-12 cells at 50 uM preincubated with compound for 24 hrs followed by MPP+ treatment for 24 hrs by DTNB reagent based analysis; format: functional, cell-based; conditions: time 48.0 hrs
PC-12 [5] = experiment: Inhibition of MPP+ induced ROS production in rat PC-12 cells at 50 uM preincubated with compound for 24 hrs followed by MPP+ treatment for 24 hrs by DCFH-DA staining based fluorescence method; format: functional, cell-based; conditions: time 48.0 hrs
PC-12 [6] = experiment: Upregulation of xCT expression in MPP+ induced rat PC-12 cells at 50 nM pretreated with compound for 24 hrs followed by MPP+ stimulation and measured after 6 hrs; format: functional, cell-based; conditions: time 30.0 hrs

Papp A→B at 3 h [1] | Papp at 18 h, 500 µM [2] | SMILES | Activity (PC-12 [3]) | inhibition (PC-12 [4]) | inhibition (PC-12 [5]) | Activity (PC-12 [6])
27.4 ×10⁻⁶ cm/s |  | COCCc1ccc(OCC(O)CNC(C)C)cc1 (stereo not given) [METOPROLOL] |  |  |  | 
3.5 ×10⁻⁶ cm/s | 1.42 ×10⁻⁶ cm/s | COC(=O)[C@H](Cc1ccc(O)c(O)c1)NC(=O)[C@H](CCSC)NC(C)=O (Ac-Met-[Dopa]-OMe) |  |  |  | 
50.3 ×10⁻⁶ cm/s |  | NC(=O)N1c2ccccc2C=Cc2ccccc21 [CARBAMAZEPINE] |  |  |  | 
0.82 ×10⁻⁶ cm/s | 0.75 ×10⁻⁶ cm/s | N[C@@H](Cc1ccc(O)c(O)c1)C(=O)O [LEVODOPA] | Active | inactive | Active | Active
